According to paper PMC10806771 (Chemical Science, 2023):
Entries after “also recorded” stand apart in the source; their conditions may differ. Values belong to the compound of their own block, whether it stands above or below them.

Experiments:
[1] = biological target: T1, trastuzumab (Homo sapiens, UniProt P01857); assay: Random conjugation experiments with trastuzumab, LC-FTMS; assay type: biochemical; settings: 10 eq., 16h, RT, pH 9.5
[2] = biological target: T1, trastuzumab; assay: Template-directed conjugation to trastuzumab, LC-FTMS analysis; assay type: biochemical; settings: payload transferred with Fc-III-L6Orn carbonate reactive conjugate
[3] = cited from earlier work
[4] = system: mice bearing MDA-MB-231 (PD-L1hi) tumor xenograft; assay: [64Cu]Cu-atezolizumab biodistribution study; assay type: in vivo, mouse; settings: n = 4, ± SD
How it was run: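 Each received an i.v. dose of 0.25 MBq labelled conjugate (0.05 μg), given with 49.95 μg unlabelled parent antibody to saturate nonspecific Fc receptors. Animals were killed at 2, 24 and 48 h; organs collected, weighed and counted, and results given as %ID g−1. Blocking group at 24 h: co-injected 2 mg unlabelled antibody per mouse. n = 4 per group.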

[5] = system: mice bearing MDA-MB-231 xenograft; assay: [64Cu]Cu-atezolizumab PET/CT imaging study; assay type: in vivo, mouse; settings: 9 MBq i.v.; 2, 24, 48 h
[6] = 24 h p.i. + blocking (2 mg cold atezolizumab)

T1 sequence (P01857 1-330 isoform P01857-1): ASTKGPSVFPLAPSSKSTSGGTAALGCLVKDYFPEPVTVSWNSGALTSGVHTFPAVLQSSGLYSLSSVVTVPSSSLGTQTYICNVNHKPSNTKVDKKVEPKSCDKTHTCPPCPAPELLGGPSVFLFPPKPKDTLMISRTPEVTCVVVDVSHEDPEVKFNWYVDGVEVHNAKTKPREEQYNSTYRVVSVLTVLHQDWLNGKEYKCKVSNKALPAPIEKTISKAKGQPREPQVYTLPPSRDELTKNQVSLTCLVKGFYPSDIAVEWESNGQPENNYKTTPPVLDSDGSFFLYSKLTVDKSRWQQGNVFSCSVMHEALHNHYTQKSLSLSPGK

Compound: O=C(O)CN1CCN(CC(=O)O)CCN(CC(=O)ON2C(=O)CCC2=O)CCN(CC(=O)O)CC1 [DOTA-NHS]
Labeled mAb [1]: 73%
Selectivity Fc/Fab [1]: 1.46

Compound: DCAWH N GELVWCT NH2 (disulfide) [FITC]
Labeled mAb [2]: 95%
Selectivity Fc/Fab [2]: Fc selective

Compound: DCAWH N GELVWCT NH2 (disulfide) [NODAGA]
Labeled mAb [2]: 97%
Selectivity Fc/Fab [2]: Fc selective

Compound: PNU-159682
Cytotoxicity relative to doxorubicin [3]: more than thousandfold increased cytotoxicity compared to doxorubicin
Labeled mAb [2]: 46%
Selectivity Fc/Fab [2]: 5.40

Compound: [^64Cu]Cu-atezolizumab: atezolizumab-NODAGA prepared with Fc-III-L6Orn-carbonate-NODAGA, radiolabeled with copper-64
Biodistribution, Blood ([4]; 2 h p.i., i.v. 0.25 MBq): 6.3 ± 3.8 % ID g^−1
Biodistribution, Bone ([4]; 2 h p.i., i.v. 0.25 MBq): 2.5 ± 0.4 % ID g^−1
Biodistribution, Heart ([4]; 2 h p.i., i.v. 0.25 MBq): 7.8 ± 0.6 % ID g^−1
Biodistribution, Kidney ([4]; 2 h p.i., i.v. 0.25 MBq): 11.8 ± 1.3 % ID g^−1
Biodistribution, Large intestine ([4]; 2 h p.i., i.v. 0.25 MBq): 1.2 ± 0.5 % ID g^−1
Biodistribution, Liver ([4]; 2 h p.i., i.v. 0.25 MBq): 8.2 ± 0.1 % ID g^−1
Biodistribution, Lung ([4]; 2 h p.i., i.v. 0.25 MBq): 14.3 ± 1 % ID g^−1
Biodistribution, Muscle ([4]; 2 h p.i., i.v. 0.25 MBq): 1.3 ± 0.1 % ID g^−1
Biodistribution, Pancreas ([4]; 2 h p.i., i.v. 0.25 MBq): 1.8 ± 1.6 % ID g^−1
Biodistribution, Skin ([4]; 2 h p.i., i.v. 0.25 MBq): 1.1 ± 0.3 % ID g^−1
Biodistribution, Small intestine ([4]; 2 h p.i., i.v. 0.25 MBq): 3.8 ± 0.9 % ID g^−1
Biodistribution, Spleen ([4]; 2 h p.i., i.v. 0.25 MBq): 28.1 ± 4 % ID g^−1
Biodistribution, Stomach ([4]; 2 h p.i., i.v. 0.25 MBq): 1.6 ± 0.6 % ID g^−1
Biodistribution, Tumor (MDA-MB-231) ([4]; 2 h p.i., i.v. 0.25 MBq): 5 ± 1.2 % ID g^−1
Biodistribution, Blood [4, 6]: 10.9 ± 0.9 % ID g^−1
Biodistribution, Bone [4, 6]: 1.7 ± 0.1 % ID g^−1
Biodistribution, Heart [4, 6]: 4 ± 0.3 % ID g^−1
Biodistribution, Kidney [4, 6]: 4.2 ± 0.1 % ID g^−1
Biodistribution, Large intestine [4, 6]: 2.7 ± 0.2 % ID g^−1
Biodistribution, Liver [4, 6]: 5.3 ± 0.6 % ID g^−1
Biodistribution, Lung [4, 6]: 6.4 ± 0.7 % ID g^−1
Biodistribution, Muscle [4, 6]: 1 ± 0.2 % ID g^−1
Biodistribution, Pancreas [4, 6]: 3.6 ± 0.2 % ID g^−1
Biodistribution, Skin [4, 6]: 2.5 ± 0.4 % ID g^−1
Biodistribution, Small intestine [4, 6]: 2.6 ± 0.1 % ID g^−1
Biodistribution, Spleen [4, 6]: 17.9 ± 0.1 % ID g^−1
Biodistribution, Stomach [4, 6]: 1.5 ± 0.3 % ID g^−1
Biodistribution, Tumor (MDA-MB-231) [4, 6]: 4.3 ± 1 % ID g^−1
Biodistribution, Blood ([4]; 24 h p.i., i.v. 0.25 MBq): 3.1 ± 1.7 % ID g^−1
Biodistribution, Bone ([4]; 24 h p.i., i.v. 0.25 MBq): 4.2 ± 1.7 % ID g^−1
Biodistribution, Heart ([4]; 24 h p.i., i.v. 0.25 MBq): 6.8 ± 0.5 % ID g^−1
Biodistribution, Kidney ([4]; 24 h p.i., i.v. 0.25 MBq): 11.9 ± 1.3 % ID g^−1
Biodistribution, Large intestine ([4]; 24 h p.i., i.v. 0.25 MBq): 6.1 ± 0.9 % ID g^−1
Biodistribution, Liver ([4]; 24 h p.i., i.v. 0.25 MBq): 11.8 ± 1.9 % ID g^−1
Biodistribution, Lung ([4]; 24 h p.i., i.v. 0.25 MBq): 14.2 ± 1.9 % ID g^−1
Biodistribution, Muscle ([4]; 24 h p.i., i.v. 0.25 MBq): 2.8 ± 0.6 % ID g^−1
Biodistribution, Pancreas ([4]; 24 h p.i., i.v. 0.25 MBq): 9.6 ± 3.6 % ID g^−1
Biodistribution, Skin ([4]; 24 h p.i., i.v. 0.25 MBq): 2.7 ± 0.7 % ID g^−1
Biodistribution, Small intestine ([4]; 24 h p.i., i.v. 0.25 MBq): 8.7 ± 0.9 % ID g^−1
Biodistribution, Spleen ([4]; 24 h p.i., i.v. 0.25 MBq): 42.8 ± 10.7 % ID g^−1
Biodistribution, Stomach ([4]; 24 h p.i., i.v. 0.25 MBq): 4.5 ± 2.3 % ID g^−1
Biodistribution, Tumor (MDA-MB-231) ([4]; 24 h p.i., i.v. 0.25 MBq): 11.4 ± 1.8 % ID g^−1
Biodistribution, Blood ([4]; 48 h p.i., i.v. 0.25 MBq): 2 ± 1.2 % ID g^−1
Biodistribution, Bone ([4]; 48 h p.i., i.v. 0.25 MBq): 2.2 ± 0.4 % ID g^−1
Biodistribution, Heart ([4]; 48 h p.i., i.v. 0.25 MBq): 3.8 ± 0.6 % ID g^−1
Biodistribution, Kidney ([4]; 48 h p.i., i.v. 0.25 MBq): 8 ± 1.8 % ID g^−1
Biodistribution, Large intestine ([4]; 48 h p.i., i.v. 0.25 MBq): 3.7 ± 1 % ID g^−1
Biodistribution, Liver ([4]; 48 h p.i., i.v. 0.25 MBq): 8.5 ± 1.6 % ID g^−1
Biodistribution, Lung ([4]; 48 h p.i., i.v. 0.25 MBq): 6.6 ± 0.7 % ID g^−1
Biodistribution, Muscle ([4]; 48 h p.i., i.v. 0.25 MBq): 1.1 ± 0.1 % ID g^−1
Biodistribution, Pancreas ([4]; 48 h p.i., i.v. 0.25 MBq): 3.1 ± 0.2 % ID g^−1
Biodistribution, Skin ([4]; 48 h p.i., i.v. 0.25 MBq): 2 ± 0.8 % ID g^−1
Biodistribution, Small intestine ([4]; 48 h p.i., i.v. 0.25 MBq): 4.8 ± 1.3 % ID g^−1
Biodistribution, Spleen ([4]; 48 h p.i., i.v. 0.25 MBq): 21.3 ± 6.5 % ID g^−1
Biodistribution, Stomach ([4]; 48 h p.i., i.v. 0.25 MBq): 2.1 ± 0.5 % ID g^−1
Biodistribution, Tumor (MDA-MB-231) ([4]; 48 h p.i., i.v. 0.25 MBq): 5.5 ± 2.1 % ID g^−1
PET observations [5]: an important uptake of the radiotracer was observed in liver and in spleen; also recorded: increased contrast of the tumor over time with an optimum at 24 h

The remaining lines, values ahead:

Labeled mAb [2]: 73%
Selectivity Fc/Fab [2]: 5.70
Compound: DCAWH N GELVWCT NH2 (disulfide) [DM1]

Labeled mAb [2]: 68%
Selectivity Fc/Fab [2]: 6.80
Compound: DCAWH N GELVWCT NH2 (disulfide) [DM4]
